{"source": "ChEMBL document CHEMBL3045435", "about": "“Synthesis and fungicidal activity of macrolactams and macrolactones with an oxime ether side chain” (J Agric Food Chem, 2007)", "data": [{"tested_on": "Phyllosticta", "assay": "Fungicidal activity against Phyllospicpa physaleos Sacc (tomato southern blight fungi) assessed as growth inhibition", "type": "functional, organism-based", "units": {"EC50": "µg/mL"}, "values": [{"molecule": "CCCON=C1CCCCCCCCCCC(=O)NCCC1", "EC50": 1.9}]}, {"tested_on": "Botryosphaeria berengeriana", "assay": "Fungicidal activity against Botryosphaeria berengeriana Nose (apple ring spot fungi) assessed as growth inhibition", "type": "functional, organism-based", "units": {"EC50": "µg/mL"}, "values": [{"molecule": "CCCON=C1CCCCCCCCCCC(=O)NCCC1", "EC50": 13.8}]}, {"tested_on": "Alternaria solani", "assay": "Fungicidal activity against Alternaria solani assessed as growth inhibition", "type": "functional, organism-based", "units": {"EC50": "µg/mL"}, "values": [{"molecule": "CCCON=C1CCCCCCCCCCC(=O)NCCC1", "EC50": 44.2}]}, {"tested_on": "Verticillium albo-atrum", "assay": "Fungicidal activity against Vercicillium albo-atrum assessed as growth inhibition", "type": "functional, organism-based", "units": {"EC50": "µg/mL"}, "values": [{"molecule": "CCCON=C1CCCCCCCCCCC(=O)NCCC1", "EC50": 19.3}]}, {"tested_on": "Botrytis cinerea", "assay": "Fungicidal activity against Botryotinia fuckeliana assessed as growth inhibition", "type": "functional, organism-based", "units": {"EC50": "µg/mL"}, "values": [{"molecule": "CCCON=C1CCCCCCCCCCC(=O)NCCC1", "EC50": 8.6}]}, {"tested_on": "Alternaria kikuchiana", "assay": "Fungicidal activity against Alternaria kikuchiana (pear black spot fungi) assessed as growth inhibition", "type": "functional, organism-based", "units": {"EC50": "µg/mL"}, "values": [{"molecule": "CCCON=C1CCCCCCCCCCC(=O)NCCC1", "EC50": 1.2}]}, {"tested_on": "Colletotrichum lagenaria", "assay": "Fungicidal activity against Colletotrichum lagenaria assessed as growth inhibition", "type": "functional, organism-based", "units": {"EC50": "µg/mL"}, "values": [{"molecule": "CCCON=C1CCCCCCCCCCC(=O)NCCC1", "EC50": 23.9}]}, {"tested_on": "Rhizoctonia solani", "assay": "Fungicidal activity against Rhizoctonia solani assessed as growth inhibition", "type": "functional, organism-based", "in_short": "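Mycelium growth rate test on Rhizoctonia solani Kühn. Inhibition rate was measured at 100, 50, 25, 12.5 and 6.25 µg/mL. EC50 was estimated by logistic analysis. A commercial fungicide reference was run under the same conditions.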", "units": {"EC50": "µg/mL"}, "values": [{"molecule": "CCCON=C1CCCCCCCCCCC(=O)NCCC1", "EC50": 4.6}]}, {"tested_on": "Phomopsis asparagi", "assay": "Fungicidal activity against Phomopsis asparagi assessed as growth inhibition", "type": "functional, organism-based", "units": {"EC50": "µg/mL"}, "values": [{"molecule": "CCCON=C1CCCCCCCCCCC(=O)NCCC1", "EC50": 12}]}, {"tested_on": "Pythium aphanidermatum", "assay": "Fungicidal activity against Pythium aphanidermatum assessed as growth inhibition", "type": "functional, organism-based", "units": {"EC50": "µg/mL"}, "values": [{"molecule": "CCCON=C1CCCCCCCCCCC(=O)NCCC1", "EC50": 33.3}]}, {"tested_on": "Phytophthora capsici", "assay": "Fungicidal activity against Phytophthora capsici assessed as growth inhibition", "type": "functional, organism-based", "units": {"EC50": "µg/mL"}, "values": [{"molecule": "CCCON=C1CCCCCCCCCCC(=O)NCCC1", "EC50": 57.8}]}, {"tested_on": "Fulvia fulva", "assay": "Fungicidal activity against Passalora fulva Cooke (tomato leaf mold fungi) assessed as growth inhibition", "type": "functional, organism-based", "units": {"EC50": "µg/mL"}, "values": [{"molecule": "CCCON=C1CCCCCCCCCCC(=O)NCCC1", "EC50": 53.1}]}, {"tested_on": "Fusarium oxysporum f. sp. vasinfectum", "assay": "Fungicidal activity against cotton Fusarium oxysporum f. sp. vasinfectum (fusarium wilt fungi) assessed as growth inhibition", "type": "functional, organism-based", "units": {"EC50": "µg/mL"}, "values": [{"molecule": "CCCON=C1CCCCCCCCCCC(=O)NCCC1", "EC50": 29}]}, {"tested_on": "Rhizoctonia solani", "assay": "Fungicidal activity against Rhizoctonia solani by mycelium growth rate test", "type": "functional, organism-based", "units": {"EC50": "µg/mL"}, "values": [{"molecule": "CCCO/N=C1/CCCCCCCCCCC(=O)NCC1", "EC50": 22.1}, {"molecule": "CCCCCCCCCCCCCCO/N=C1\\CCCCCCCCCCC(=O)NCC1", "EC50": 69.1}, {"molecule": "O=C1CCCCCCCCCC/C(=N\\OCc2ccccc2)CCN1", "EC50": 7.24}, {"molecule": "Cc1ccc(CO/N=C2/CCCCCCCCCCC(=O)NCC2)cc1", "EC50": 111}, {"molecule": "O=C1CCCCCCCCCCC(=NOCc2ccc(Cl)cc2)CCCO1", "EC50": 19.6}, {"molecule": "CCCCCCCCCCCCCCCCO/N=C1\\CCCCCCCCCCC(=O)NCC1", "EC50": 127}, {"molecule": "O=C1CCCCCCCCCC/C(=N\\OCc2ccc(F)cc2)CCN1", "EC50": 12.1}, {"molecule": "CCCCO/N=C1\\CCCCCCCCCCC(=O)NCCC1", "EC50": 2.34}, {"molecule": "CCCCO/N=C1\\CCCCCCCCCCC(=O)NCC1", "EC50": 7.21}, {"molecule": "O=C1CCCCCCCCCC/C(=N/OCc2ccc(Cl)cc2)CCCN1", "EC50": 68.4}, {"molecule": "CCCO/N=C1\\CCCCCCCCCCC(=O)NCC1", "EC50": 9.11}, {"molecule": "CCCCCCCCCCCCCCCCO/N=C1/CCCCCCCCCCC(=O)NCCC1", "EC50": 47.8}, {"molecule": "CCCCCCCO/N=C1\\CCCCCCCCCCC(=O)NCCC1", "EC50": 27.9}, {"molecule": "CCCCCCCO/N=C1\\CCCCCCCCCCC(=O)NCC1", "EC50": 50.3}, {"molecule": "Cc1ccc(CO/N=C2\\CCCCCCCCCCC(=O)NCC2)cc1", "EC50": 50.5}, {"molecule": "CC(C)CO/N=C1\\CCCCCCCCCCC(=O)NCC1", "EC50": 30.4}, {"molecule": "C=CCO/N=C1\\CCCCCCCCCCC(=O)NCC1", "EC50": 21.8}, {"molecule": "CCCCO/N=C1/CCCCCCCCCCC(=O)NCCC1", "EC50": 3.97}, {"molecule": "CCCCCCCO/N=C1/CCCCCCCCCCC(=O)NCCC1", "EC50": 19.2}, {"molecule": "CO/N=C1/CCCCCCCCCCC(=O)NCC1", "EC50": 51.3}, {"molecule": "C=CCO/N=C1/CCCCCCCCCCC(=O)NCCC1", "EC50": 45.6}, {"molecule": "O=C1CCCCCCCCCC/C(=N\\OCc2c(F)cccc2Cl)CCCN1", "EC50": 6.21}, {"molecule": "O=C1CCCCCCCCCC/C(=N/OCc2ccc(F)cc2)CCN1", "EC50": 74.9}, {"molecule": "O=C1CCCCCCCCCC/C(=N\\OCc2c(F)cccc2Cl)CCN1", "EC50": 43}, {"molecule": "CC(C)CO/N=C1/CCCCCCCCCCC(=O)NCC1", "EC50": 48.4}, {"molecule": "O=C1CCCCCCCCCC/C(=N\\OCc2ccc(Cl)cc2)CCN1", "EC50": 84.8}, {"molecule": "O=C1CCCCCCCCCC/C(=N/OCc2cccnc2)CCN1", "EC50": 56.4}, {"molecule": "CCO/N=C1\\CCCCCCCCCCC(=O)NCC1", "EC50": 25.8}, {"molecule": "O=C1CCCCCCCCCC/C(=N\\OCc2ccc(Cl)cc2Cl)CCN1", "EC50": 106}, {"molecule": "CCO/N=C1\\CCCCCCCCCCC(=O)NCCC1", "EC50": 22.7}, {"molecule": "O=C1CCCCCCCCCC/C(=N/OCc2c(F)cccc2Cl)CCN1", "EC50": 1730}, {"molecule": "C=CCON=C1CCCCCCCCCCC(=O)OCCC1", "EC50": 12.8}, {"molecule": "O=C1CCCCCCCCCC/C(=N/OCc2ccc(Cl)cc2Cl)CCN1", "EC50": 100}, {"molecule": "CO/N=C1\\CCCCCCCCCCC(=O)NCC1", "EC50": 55.8}, {"molecule": "C=CCO/N=C1/CCCCCCCCCCC(=O)NCC1", "EC50": 44}, {"molecule": "O=C1CCCCCCCCCC/C(=N/OCc2c(F)cccc2Cl)CCCN1", "EC50": 2.34}, {"molecule": "O=C1CCCCCCCCCC/C(=N/OCc2ccccc2)CCN1", "EC50": 18.1}, {"molecule": "CCCCCCCCCCCCCCCCO/N=C1/CCCCCCCCCCC(=O)NCC1", "EC50": 135}, {"molecule": "CCCCCCCCCCCCCCCCO/N=C1\\CCCCCCCCCCC(=O)NCCC1", "EC50": 51.5}, {"molecule": "COC(=O)Nc1nc2ccccc2[nH]1", "note": "[CARBENDAZIM]", "EC50": 1.54}, {"molecule": "O=C1CCCCCCCCCC/C(=N\\OCc2ccc(Cl)cc2)CCCN1", "EC50": 164}, {"molecule": "CCCCO/N=C1/CCCCCCCCCCC(=O)NCC1", "EC50": 55.1}, {"molecule": "C=CCO/N=C1\\CCCCCCCCCCC(=O)NCCC1", "EC50": 15.9}, {"molecule": "CCCCCCCON=C1CCCCCCCCCCC(=O)OCCC1", "EC50": 9.68}, {"molecule": "O=C1CCCCCCCCCC/C(=N/OCc2ccc([N+](=O)[O-])cc2)CCN1", "EC50": 49.3}, {"molecule": "O=C1CCCCCCCCCC/C(=N/OCc2ccccc2)CCCN1", "EC50": 5.84}, {"molecule": "CCCCCCCCCCCCCCCCON=C1CCCCCCCCCCC(=O)OCCC1", "EC50": 40.4}, {"molecule": "CCCO/N=C1/CCCCCCCCCCC(=O)NCCC1", "EC50": 13.1}, {"molecule": "CCCO/N=C1\\CCCCCCCCCCC(=O)NCCC1", "EC50": 3.62}, {"molecule": "O=C1CCCCCCCCCC/C(=N\\OCc2cccnc2)CCN1", "EC50": 52.5}, {"molecule": "O=C1CCCCCCCCCC/C(=N\\OCc2ccccc2)CCCN1", "EC50": 8.28}, {"molecule": "O=C1CCCCCCCCCCC(=NOCc2c(F)cccc2Cl)CCCO1", "EC50": 51.3}, {"molecule": "CCCCCCCO/N=C1/CCCCCCCCCCC(=O)NCC1", "EC50": 209}, {"molecule": "CCCON=C1CCCCCCCCCCC(=O)OCCC1", "EC50": 8.08}, {"molecule": "CCCCCCCCCCCCCCO/N=C1/CCCCCCCCCCC(=O)NCC1", "EC50": 101}, {"molecule": "CCCCON=C1CCCCCCCCCCC(=O)OCCC1", "EC50": 13.4}, {"molecule": "O=C1CCCCCCCCCCC(=NOCc2ccccc2)CCCO1", "EC50": 45.1}, {"molecule": "O=C1CCCCCCCCCC/C(=N/OCc2ccc(Cl)cc2)CCN1", "EC50": 97.2}, {"molecule": "O=C1CCCCCCCCCC/C(=N\\OCc2ccc([N+](=O)[O-])cc2)CCN1", "EC50": 166}]}]}
